Measurements as given in ChEMBL document CHEMBL1124455, “Benzodiazepine receptor binding activity of 6,9-disubstituted purines” (J Med Chem, 1989).

Assays:
[1] = target: T1, GABA-A receptor; anion channel (Rattus norvegicus) (UniProt O09028+P15431+P18506+P18508+P19969+P20236+P23574+P23576+P28471+P28473+P30191+P62813+P63079+P63138+Q91ZM7+Q9ES14); assay: The percent inhibition of [3H]diazepam binding to the benzodiazepine receptor of rat brain elicited by 100 uM of compound
Rattus norvegicus [2] = assay: Effect on conflict responding in Long-Evans rats when 25 mg/kg was administered by oral gavage in a modified Geller-Seifter conflict schedule.; assay type: functional
How it was run: (§1)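 Rats run on a modified Geller-Seifter conflict schedule. Shock was 0.00 mA for the first response of each conflict period, rising by 0.05 mA per successive response. 25 mg/kg given by oral gavage as a 0.5% methylcellulose suspension, 60 min before the operant session. Result is percent change in conflict responses versus the preceding day, mean and SEM, at least four rats.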

[3] = target: GABA-A receptor; anion channel; assay: Concentration that inhibits binding of 1.5 nM [3H]diazepam to rat brain benzodiazepine receptor
How it was run: (§2)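 Membranes from male Sprague-Dawley rat brain (110–220 g; cerebellum and pons medulla removed), homogenized in 0.32 M sucrose. The 30000g pellet was stored frozen and resuspended in Tris-HCl pH 7.5. Filtered on GF/C and washed with ice-cold buffer, then scintillation counted.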

[4] = target: T1, GABA-A receptor; anion channel (Rattus norvegicus); assay: Percent inhibition of [3H]diazepam binding to rat brain GABA-A benzodiazepine receptor at 100 uM
How it was run: as §2, with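 “7.5. […]” for “7.5.”, “counted. Percent inhibition of specific binding at 100 μM; IC50 usually determined when >75%.” for “counted.”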

Rattus norvegicus [5] = assay: Effect on conflict responding in Long-Evans rats when 10 mg/kg was administered by oral gavage in a modified Geller-Seifter conflict schedule.; assay type: functional
How it was run: (§3)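 Rats on a modified Geller-Seifter operant conflict schedule were dosed by oral gavage as a 0.5% methylcellulose suspension 60 min before the session. Shock was 0.00 mA for the first response in each conflict period, rising 0.05 mA with each further response. The value is the percent change in conflict responses from the preceding day, as mean and SEM of at least four rats.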

Rattus norvegicus [6] = assay: Effect on conflict responding in Long-Evans rats when 5 mg/kg was administered by oral gavage in a modified Geller-Seifter conflict schedule.; assay type: functional; how it was run: as §3
Rattus norvegicus [7] = assay: Effect on conflict responding in Long-Evans rats when 25 mg/kg was administered by oral gavage in a modified Geller-Seifter conflict schedule and the value ranges from -10 to + 13; assay type: functional; how it was run: as §1
[8] = in the assay text read “10 uM” for “100 uM”

Row | Structure (SMILES) | inhibition [1] [%] | IC50 [3] [µM] | further results
1 | Clc1ncnc2c1ncn2Cc1ccccc1 | 40 |  | 
2 | CN(C)c1ncnc2c1ncn2Cc1ccccc1N |  |  | inhibition [1, 8]: 19%
3 | CN(C)c1ncnc2c1ncn2Cc1cccc(O)c1 |  | 1.2 | Change in conflict (Rattus norvegicus [2]): 2%
4 | CN(C)c1ncnc2c1ncn2Cc1ccc(F)cc1 | 23 |  | 
5 | CN(C)c1ncnc2c1ncn2Cc1cccc(C#N)c1 | 70 |  | 
6 | CN(C)c1ncnc2c1ncn2Cc1cccc(OC(=O)C(C)(C)C)c1 |  | 1.6 | Change in conflict (Rattus norvegicus [2]): 6%
7 | CN(C)c1ncnc2c1ncn2Cc1ccccc1 |  | 13 | Change in conflict (Rattus norvegicus [2]): -17%
8 | CCN(CC)c1ncnc2c1ncn2Cc1ccccc1 | 83 |  | 
9 | CN(C)c1ncnc2c1ncn2Cc1cccc(Cl)c1 | 59 |  | 
10 | CN(C)c1ncnc2c1ncn2Cc1ccc(C#N)cc1 | 26 |  | 
11 | CN(C)c1ncnc2c1ncn2Cc1cccc(F)c1 |  | 7.3 | 
12 | Cn1cnc2c(ncn2Cc2ccccc2)c1=O |  | 15.5 | Change in conflict (Rattus norvegicus [2]): -16%
13 | c1ccc(Cn2cnc3c(N4CCCC4)ncnc32)cc1 |  | 16 | Change in conflict (Rattus norvegicus [2]): 10%
14 | CN(C)c1ncnc2c1ncn2C(c1ccccc1)c1ccccc1 |  | 17 | 
15 | CN(C)c1ncnc2c1ncn2C1CCCc2ccccc21 (stereo unspecified) |  | 22 | 
16 | Cc1ccccc1Cn1cnc2c(N(C)C)ncnc21 | 70 |  | 
17 | CN(C)c1ncnc2c1ncn2C | 0 |  | 
18 | CN(C)c1ncnc2c1ncn2CCCc1ccccc1 | 0 |  | 
19 | CN(C)c1ncnc2c1ncn2-c1ccccc1 |  |  | inhibition [4]: 0%
20 | COc1ncnc2c1ncn2Cc1ccccc1 [9-BENZYL-6-METHOXY-9H-PURINE] |  | 14 | Change in conflict (Rattus norvegicus [2]): 26%

Row | Structure (SMILES) | inhibition [1] [%] | IC50 [3] [µM] | further results
21 | CN(C)c1ncnc2c1ncn2CCc1ccccc1 | 0 |  | 
22 | Cc1cccc(Cn2cnc3c(N(C)C)ncnc32)c1 | 62 |  | 
23 | CN(C)c1ncnc2c1ncn2C1Cc2ccccc2C1 |  |  | inhibition [4]: 48%
24 | CN(C)c1ncnc2c1ncn2Cc1ccccc1Cl |  | 13 | 
25 | CN(C)c1ncnc2c1ncn2Cc1ccccc1F |  | 5.4 | Change in conflict (Rattus norvegicus [2]): 17%
26 | CN(C)c1ncnc2c1ncn2Cc1ccc(Cl)cc1 | 24 |  | 
27 | CN(C)c1ncnc2c1ncn2Cc1cccc(N)c1 |  | 0.9 | Change in conflict (Rattus norvegicus [2]): 4%
28 | CN(C)c1ncnc2c1ncn2Cc1ccc(N)cc1 | 67 |  | 
29 | CNc1ncnc2c1ncn2Cc1ccccc1 |  | 24 | Change in conflict (Rattus norvegicus [2]): -3%
30 | CNC1=Nc2ccc(Cl)cc2C(c2ccccc2)=[N+]([O-])C1 [CHLORDIAZEPOXIDE] |  | 0.2 | Change in conflict (Rattus norvegicus [5]): 46%; Change in conflict (Rattus norvegicus [6]): 24%; Change in conflict (Rattus norvegicus [2]): 67%
31 | CN(C)c1ncnc2c1ncn2Cc1ccc(OCc2ccccc2)cc1 | 11 |  | 
32 | CN(C)c1ncnc2c1ncn2Cc1cccc(I)c1 | 64 |  | 
33 | c1ccc(Cn2cnc3cncnc32)cc1 |  |  | inhibition [4]: 34%
34 | CCNc1ncnc2c1ncn2Cc1ccccc1 |  | 19 | 
35 | Oc1ncnc2c1ncn2Cc1ccccc1 |  | 19 | 
36 | COc1ccccc1Cn1cnc2c(N(C)C)ncnc21 |  | 20 | 
37 | COc1ccc(Cn2cnc3c(N(C)C)ncnc32)cc1 | 0 |  | 
38 | c1ccc(Cn2cnc3c(NC4CC4)ncnc32)cc1 |  |  | inhibition [4]: 68%
39 | C[C@H](c1ccccc1)n1cnc2c(N(C)C)ncnc21 | 56 |  | 
40 | Cc1ccc(Cn2cnc3c(N(C)C)ncnc32)cc1 | 22 |  | 

Row | Structure (SMILES) | inhibition [1] [%] | IC50 [3] [µM] | further results
41 | C[C@@H](c1ccccc1)n1cnc2c(N(C)C)ncnc21 |  | 2.1 | Change in conflict (Rattus norvegicus [2]): 5%
42 | c1ccc(Cn2cnc3c(N4CCC4)ncnc32)cc1 |  | 15 | Change in conflict (Rattus norvegicus [2]): -7%
43 | CN(c1ncnc2c1ncn2Cc1ccccc1)C1CCCC1 |  | 14 | Change in conflict (Rattus norvegicus [7]): -10%
44 | CN(C)c1ncnc2c1ncn2Cc1ccc(O)cc1 |  |  | inhibition [1, 8]: 15%
45 | CN(C)c1ncnc2c1ncn2Cc1cccc(Br)c1 | 63 |  | 
46 | CN(C)c1ncnc2c1ncn2Cc1cccc([N+](=O)[O-])c1 | 48 |  | 
47 | COc1cccc(Cn2cnc3c(N(C)C)ncnc32)c1 | 70 |  | 
48 | OCCNc1ncnc2c1ncn2Cc1ccccc1 |  |  | inhibition [4]: 73%
49 | CC(=O)Oc1cccc(Cn2cnc3c(N(C)C)ncnc32)c1 |  | 0.44 | Change in conflict (Rattus norvegicus [2]): 2%
50 | CN(C)c1ncnc2c1ncn2Cc1ccccc1[N+](=O)[O-] |  |  | inhibition [1, 8]: 48%
51 | CN(C)c1ncnc2c1ncn2Cc1ccc([N+](=O)[O-])cc1 | 23 |  | 
52 | Nc1ncnc2c1ncn2Cc1ccccc1 [9-BENZYL-9H-ADENINE] |  | 37 | 
53 | CCN(C)c1ncnc2c1ncn2Cc1ccccc1 |  | 19 | 
54 | CN(C)c1ncnc2c1ncn2Cc1cccc(CO)c1 |  | 5 | Change in conflict (Rattus norvegicus [2]): 4%
55 | CN(C)c1ncnc2nc[nH]c12 | 57 |  | 
56 | CN(C)c1ncnc2c1ncn2Cc1cccc(C(F)(F)F)c1 | 49 |  | 
57 | CC(=O)Nc1ccc(Cn2cnc3c(N(C)C)ncnc32)cc1 | 22 |  | 
58 | CSc1ncnc2c1ncn2Cc1ccccc1 |  | 3.3 | Change in conflict (Rattus norvegicus [2]): 13%
